Converted amounts (≈) assume the structure as drawn.

What all share (type): functional
One experiment concerns Escherichia coli. The experiment in a line: Antibacterial activity against Escherichia coli DH52 after 24 hrs by twofold broth dilution method. The following applies: DH52, 24 h. Put shortly: (§1)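 MIC by NCCLS-recommended twofold broth microdilution, run in triplicate. Strains: B. subtilis ATCC6633, E. coli DH52, M. luteus ATCC4698, P. vulgaris ATCC6896, S. dysenteriae, S. aureus ATCC25923, MRSA N315, C. albicans ATCC76615, C. mycoderma. References were chloromycin, norfloxacin and berberine for bacteria, and fluconazole for fungi.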

The subject of a further experiment is Candida. The experiment is described as follows: Antifungal activity against Candida mycoderma after 24 hrs by twofold broth dilution method. Put shortly: as §1
(In general: Dilution methods test growth across graded concentrations, often in twofold steps.)

Experiment [1] deals with Staphylococcus aureus. The experiment is described as follows: Antibacterial activity against methicillin-resistant Staphylococcus aureus N315 after 24 hrs by twofold broth dilution method. Particulars: N315, 24 h. Put shortly: as §1
The subject of the next experiment is Micrococcus luteus. The experiment is described as follows: Antibacterial activity against Micrococcus luteus ATCC 4698 after 24 hrs by twofold broth dilution method. The following applies: ATCC 4698, 24 h. Put shortly: as §1
The next experiment has as its system Pseudomonas aeruginosa. The experiment in a line: Antibacterial activity against Pseudomonas aeruginosa after 24 hrs by twofold broth dilution method. Put shortly: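 Twofold broth dilution in 96-well microplates following NCCLS guidance; MIC read as the endpoint; tests run in triplicate.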
The test system of a further experiment is Shigella dysenteriae. The experiment is described as follows: Antibacterial activity against Shigella dysenteriae after 24 hrs by twofold broth dilution method. Put shortly: as §1
A further experiment has as its system Proteus vulgaris. The experiment in a line: Antibacterial activity against Proteus vulgaris after 24 hrs by twofold broth dilution method. Put shortly: as §1
The next experiment relates to Bacillus subtilis. The experiment is described as follows: Antibacterial activity against Bacillus subtilis after 24 hrs by twofold broth dilution method. Put shortly:
as §1

For the next experiment, the system named is Candida albicans. The experiment in a line: Antifungal activity against Candida albicans after 24 hrs by twofold broth dilution method. Put shortly:
as §1

The test system of experiment [2] is Staphylococcus aureus. The experiment in a line: Antibacterial activity against Staphylococcus aureus ATCC 25923 after 24 hrs by twofold broth dilution method. The following applies: ATCC 25923, 24 h. Put shortly:
as §1

The MIC is the least concentration at which growth counts as inhibited. Take `O=[N+]([O-])c1cncn1CCN(CCBr)Cc1ccc(Cl)c(Cl)c1`: the MIC against Escherichia coli turned out to be 16 µg/mL (≈ 37.9 µM); with Candida, 128 µg/mL (≈ 303 µM); against Staphylococcus aureus [1], 32 µg/mL (≈ 75.8 µM); against Micrococcus luteus, 128 µg/mL (≈ 303 µM); in the experiment with Pseudomonas aeruginosa, 16 µg/mL (≈ 37.9 µM); against Shigella dysenteriae, 8 µg/mL (≈ 19 µM). In addition, the MIC with Proteus vulgaris worked out at 32 µg/mL (≈ 75.8 µM); in the experiment on Bacillus subtilis it was 32 µg/mL (≈ 75.8 µM); in the experiment with Candida albicans it was 16 µg/mL (≈ 37.9 µM); in the experiment on Staphylococcus aureus [2], 32 µg/mL (≈ 75.8 µM).
On to `O=[N+]([O-])c1cncn1CCN(CCBr)Cc1ccccc1Cl`, for which the MIC with Escherichia coli was 8 µg/mL (≈ 20.6 µM); against Candida it was 32 µg/mL (≈ 82.5 µM); with Staphylococcus aureus [1], 16 µg/mL (≈ 41.3 µM); with Micrococcus luteus, 64 µg/mL (≈ 165 µM); in the experiment with Pseudomonas aeruginosa, 16 µg/mL (≈ 41.3 µM); in the experiment with Shigella dysenteriae it was 16 µg/mL (≈ 41.3 µM). Moreover, the MIC turned out to be 16 µg/mL (≈ 41.3 µM) with Proteus vulgaris, 8 µg/mL (≈ 20.6 µM) against Bacillus subtilis, 8 µg/mL (≈ 20.6 µM) against Candida albicans and 8 µg/mL (≈ 20.6 µM) with Staphylococcus aureus [2].
Take `O=[N+]([O-])c1cncn1CCN(CCBr)Cc1cccc(Cl)c1`: the MIC is 64 µg/mL (≈ 165 µM) against Escherichia coli; 64 µg/mL (≈ 165 µM) with Candida; 64 µg/mL (≈ 165 µM) against Staphylococcus aureus [1]; 64 µg/mL (≈ 165 µM) against Micrococcus luteus; 32 µg/mL (≈ 82.5 µM) against Pseudomonas aeruginosa; 256 µg/mL (≈ 660 µM) in the experiment on Shigella dysenteriae. Besides, the MIC against Proteus vulgaris came to 256 µg/mL (≈ 660 µM); in the experiment on Bacillus subtilis, 64 µg/mL (≈ 165 µM); with Candida albicans, 64 µg/mL (≈ 165 µM); with Staphylococcus aureus [2] it was 16 µg/mL (≈ 41.3 µM).
With `O=[N+]([O-])c1cncn1CCN(CCBr)Cc1ccc(Cl)cc1`, the MIC was determined as 128 µg/mL (≈ 330 µM) against Escherichia coli; 128 µg/mL (≈ 330 µM) against Candida; 128 µg/mL (≈ 330 µM) against Staphylococcus aureus [1]; 128 µg/mL (≈ 330 µM) against Micrococcus luteus; 64 µg/mL (≈ 165 µM) against Pseudomonas aeruginosa; 256 µg/mL (≈ 660 µM) with Shigella dysenteriae. Moreover, the MIC is 256 µg/mL (≈ 660 µM) against Proteus vulgaris, 64 µg/mL (≈ 165 µM) against Bacillus subtilis, 64 µg/mL (≈ 165 µM) in the experiment on Candida albicans and 64 µg/mL (≈ 165 µM) against Staphylococcus aureus [2].
`O=[N+]([O-])c1cn(CCN(CCBr)Cc2cccc(Cl)c2)cn1`: the MIC was 128 µg/mL (≈ 330 µM) against Escherichia coli; 128 µg/mL (≈ 330 µM) with Candida; 128 µg/mL (≈ 330 µM) against Staphylococcus aureus [1]; 64 µg/mL (≈ 165 µM) against Micrococcus luteus; 64 µg/mL (≈ 165 µM) in the experiment on Pseudomonas aeruginosa; 256 µg/mL (≈ 660 µM) with Shigella dysenteriae. Besides, the MIC against Proteus vulgaris was 512 µg/mL (≈ 1320 µM); with Bacillus subtilis, 64 µg/mL (≈ 165 µM); against Candida albicans, 128 µg/mL (≈ 330 µM); in the experiment with Staphylococcus aureus [2], 64 µg/mL (≈ 165 µM).
Consider `O=[N+]([O-])c1cn(CCN(CCBr)Cc2ccc(Cl)cc2)cn1`, for which the MIC against Escherichia coli stood at 128 µg/mL (≈ 330 µM); against Candida, 128 µg/mL (≈ 330 µM); against Staphylococcus aureus [1] it was 128 µg/mL (≈ 330 µM); against Micrococcus luteus, 128 µg/mL (≈ 330 µM); with Pseudomonas aeruginosa, 256 µg/mL (≈ 660 µM); against Shigella dysenteriae it was 128 µg/mL (≈ 330 µM). For the same compound, the MIC was 128 µg/mL (≈ 330 µM) in the experiment on Proteus vulgaris, 64 µg/mL (≈ 165 µM) with Bacillus subtilis, 64 µg/mL (≈ 165 µM) against Candida albicans and 64 µg/mL (≈ 165 µM) against Staphylococcus aureus [2].
As for `O=[N+]([O-])c1cncn1CCN(CCBr)Cc1ccc(F)cc1F`, the MIC in the experiment on Escherichia coli turned out to be 32 µg/mL (≈ 82.2 µM); in the experiment on Candida it was 4 µg/mL (≈ 10.3 µM); in the experiment on Staphylococcus aureus [1] it was 32 µg/mL (≈ 82.2 µM); against Micrococcus luteus, 16 µg/mL (≈ 41.1 µM); against Pseudomonas aeruginosa, 8 µg/mL (≈ 20.6 µM); in the experiment with Shigella dysenteriae it was 8 µg/mL (≈ 20.6 µM). Moreover, the MIC against Proteus vulgaris came to 16 µg/mL (≈ 41.1 µM); in the experiment on Bacillus subtilis, 64 µg/mL (≈ 164 µM); against Candida albicans it was 16 µg/mL (≈ 41.1 µM); against Staphylococcus aureus [2], 32 µg/mL (≈ 82.2 µM).
For the compound `NC1CCN(c2c(F)cc3c(=O)c(C(=O)O)cn(C4CC4)c3c2Cl)C1` (stereo unspecified) [CLINAFLOXACIN], it took 16 µg/mL (≈ 43.7 µM) to inhibit growth in the experiment with Pseudomonas aeruginosa (MIC).
Regarding `OC(Cn1cncn1)(Cn1cncn1)c1ccc(F)cc1F` [FLUCONAZOLE], the MIC against Candida was found to be 4 µg/mL (≈ 13.1 µM); against Candida albicans, 1 µg/mL (≈ 3.27 µM).
On to `CCn1cc(C(=O)O)c(=O)c2cc(F)c(N3CCNCC3)cc21` [NORFLOXACIN], for which the MIC against Escherichia coli stood at 16 µg/mL (≈ 50.1 µM); against Staphylococcus aureus [1], 8 µg/mL (≈ 25.1 µM); in the experiment with Micrococcus luteus it was 2 µg/mL (≈ 6.26 µM); with Pseudomonas aeruginosa, 16 µg/mL (≈ 50.1 µM); in the experiment on Shigella dysenteriae, 4 µg/mL (≈ 12.5 µM); in the experiment on Proteus vulgaris it was 8 µg/mL (≈ 25.1 µM). Besides, the MIC was 1 µg/mL (≈ 3.13 µM) in the experiment on Bacillus subtilis and 0.5 µg/mL (≈ 1.57 µM) with Staphylococcus aureus [2].
